# NF-kB expr up: compounds increasing NF-kB expression in human neuronal cells; AID 1239; NF-kB reporter expression; stronger effect = higher value; fold change at 12.5 µM; hit rate 1.6% among 190,000; in the data active = fold change above about 3.3
# STAT3 act-1: increases IL-6 driven STAT3 reporter signal. activation (% of control), % at 5.6 µM. AID 871. U3A cells, IL-6 STAT3-luciferase reporter, luminescence; 100% = signal with IL-6 EC80 alone. hit rate 0.91% among 190,000;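 active = activation above the screen-wide mean of compound activation plus 3 SD, cut at about 130% in these data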
#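 System – human U3A cells carrying STAT3-luciferase construct · Probe or stimulus – Interleukin-6, 33 ng/mL · Schedule – compound 1 h, then IL-6 6 h at 37 °C · Signal – luminescence from STAT3-driven luciferase reporter · Evaluation – percent of IL-6-only median luminescence · Benchmarks – IL-6-only high control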
# STAT3 inh: reduces IL-6 driven STAT3 reporter signal | inhibition, % at 5.5 µM | AID 862 | hit rate 0.89% among 190,000 | U3A cells, IL-6 STAT3-luciferase reporter, luminescence; host cell line lacks STAT1;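 active = inhibition above the mean inhibition across all screened compounds plus 3 SD, cut at about 44% in these data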
# STAT1 act-1: STAT1 signaling activation | NIH 3T3 STAT1-luciferase reporter, IFN-gamma, luminescence; 100% = IFN-gamma alone, no compound | activation (% of control), % at 5.5 µM | hit rate 2.6% among 200,000 | AID 932;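 active = activation above the screen-wide mean activation plus 3 SD, cut at about 130% in these data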
# APP 5'UTR act: activates APP 5'UTR luciferase reporter | hit rate 1% among 190,000 | AID 1276 | SH-SY5Y APP 5'UTR luciferase reporter, luminescence; zero percent = DMSO vehicle wells | activation, % at 2 µM;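 active = activation above a set limit, based on mean plus 3 SD of controls, cut at about 140% in these data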
# STAT1 inh: reduces IFN-gamma driven STAT1 reporter signal. NIH 3T3 STAT1-luciferase reporter, luminescence. inhibition, % at 5.5 µM. hit rate 0.35% among 200,000;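 active = inhibition above a set limit, the mean inhibition across all tested compounds plus 3 SD, cut at about 34% in these data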
# STAT3 act-2: STAT3 activation, confirmation assay; shares compounds with STAT3 act-1; potentiation (% of control), % at 5.7 µM; hit rate 64% among 1,200; AID 1267; U3A STAT3-luciferase reporter, IL-6 potentiation, luminescence; U3A cells lack STAT1; 100 means same as IL-6 alone;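 active = percent activation of the STAT3 luciferase reporter above a set limit taken from the earlier primary screen, cut at about 130% in these data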
# NFkB act STAT3ct: activates NF-kappaB, counter-screen to STAT3 activators | shares compounds with STAT3 act-1 | human cells, NF-kappaB reporter activation | activation (% of control), % at 5.7 µM | hit rate 11% among 1,200 | AID 1309; in the data active = activation above about 120%;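 note: reporter induced by TNF-alpha stimulation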
# STAT1 act-2: activates STAT1, counter-screen to STAT3 activators | shares compounds with STAT3 act-1 | NIH 3T3 STAT1-luciferase reporter, IFN-gamma, luminescence | activation (% of control), % at 5.7 µM | hit rate 13% among 1,200 | AID 1318;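 active = activation above the solvent-only control well mean plus 3 SD, set per screening run, cut at about 120% in these data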
# Numbers stand for hits; i = inactive; nt = no result given. An excerpt weighted towards active compounds, which were near 4.9% of everything screened.
SMILES,NF-kB expr up,STAT3 act-1,STAT3 inh,STAT1 act-1,APP 5'UTR act,STAT1 inh,STAT3 act-2,NFkB act STAT3ct,STAT1 act-2
Cc1c(NC(=O)C(C)OC(=O)CCc2ccccc2)c(=O)n(-c2ccccc2)n1C (stereo not drawn),i,i,i,i,i,i,nt,nt,nt
Cc1ccc(C(=O)NCC(=O)OCC(=O)c2cc(C)n(Cc3ccco3)c2C)cc1,i,i,i,i,i,i,nt,nt,nt
COc1ccccc1C(=O)NNC1=C(C(=O)C(F)(F)F)CCC1,i,150,i,i,i,i,i,i,i
Cc1ccc2nc(-c3ccc(SCC(=O)Nc4nnc(C)s4)nc3)[nH]c2c1,i,i,i,i,i,i,nt,nt,nt
O=C(NN1C(=O)/C(=C\c2cccnc2)SC1=S)c1ccco1,i,i,i,i,i,i,nt,nt,nt
COc1ccc(C(=O)NC(CC(=O)O)c2cc([N+](=O)[O-])ccc2Cl)c(SC)c1 (stereo not drawn),i,i,i,i,i,i,nt,nt,nt
S=C(Nc1ccc(Oc2ccccc2)cc1)N(CCCN1CCOCC1)Cc1ccccn1,i,i,i,i,i,i,nt,nt,nt
O=C(COC(=O)/C=C/c1ccccc1[N+](=O)[O-])NC1CC1,i,149,i,i,i,i,142,i,i
Cc1ccc(C(=O)N2CCN3C(=O)c4ccccc4C23c2ccc(Cl)cc2)cc1 (stereo not drawn),i,559,i,i,i,i,487,126,i
CCOC(=O)c1cnn(-c2ccccc2)c1-n1cccc1C(=O)C(=O)Nc1ccccc1,i,i,i,i,i,i,nt,nt,nt
O=C(COC(=O)/C=C/c1ccccc1[N+](=O)[O-])NCC1CCCO1 (stereo not drawn),i,i,i,i,i,i,nt,nt,nt
Cc1ccc(S(=O)(=O)NCCC(=O)Nc2cccc(Cl)c2)cc1,i,i,i,i,i,i,nt,nt,nt
CC(C)C[C@H](NC(=O)c1nc[nH]c1C(=O)N(C)Cc1ccccc1)C(=O)OC(C)(C)C,i,nt,nt,i,i,i,nt,nt,nt
Clc1ccc(SCCOCCN2CCc3ccccc3C2)cc1,i,137,i,i,i,i,i,i,i
CSc1nc2ccc(NC(=O)C3=NNC(=O)CC3)cc2s1,i,141.3,i,i,i,i,150.8,i,i
CSc1nc2ccc(NC(=O)C3=NN(c4ccccc4)C(=O)CC3)cc2s1,i,138.2,i,i,i,i,161.2,i,i
Cc1cc(NC(=O)CSc2nc3c([nH]c4ccccc43)c(=O)n2-c2cccc(C(F)(F)F)c2)no1,i,148,i,i,i,i,138,i,i
Oc1ccc(Nc2nc(N3CCCC3)c3ccccc3n2)cc1,i,i,i,i,i,i,nt,nt,nt
Cc1ccc(-n2[nH]c(C)c(/C=C3/C=Nc4ccccc43)c2=O)cc1C,i,149,i,i,i,i,138,i,i
CNc1cc([N+](=O)[O-])ccc1N/C=C/C(=O)c1cccs1,i,176,i,i,i,i,153,i,i
CC1(C)CC(=O)C(c2c[nH]c3ccccc23)C(=O)C1,i,152.2,i,i,i,i,163.4,i,i
COC(=O)c1cccc(C(=O)Nc2cnc3ccccc3c2)n1,i,183,i,i,i,i,162,i,122
COc1cc2c(cc1OC)-c1cc(N3CCCc4ccccc43)nc(=O)n1CC2,i,149,i,i,i,i,133,i,i
COc1ccccc1N=C(C)C1=C(O)CC(c2ccccc2)CC1=O (stereo not drawn),3.5,148,i,i,i,i,i,140,i
c1ccc(-c2ccccc2OCCOCCN2CCc3ccccc3C2)cc1,i,138,i,i,i,i,i,i,i
O=c1c2ccccc2oc2nc(-c3ccco3)n(-c3ccccc3)c(=O)c12,i,136,i,i,i,i,135,i,i
O=C(NCCN1CCOCC1)c1cc2cc([N+](=O)[O-])ccc2s1,i,i,i,i,i,i,nt,nt,nt
CCSc1nnc(-c2ccccc2N=Cc2c(C)[nH]n(-c3ccccc3)c2=O)c(=O)[nH]1,i,i,i,i,i,i,nt,nt,nt
